Reference: ChEMBL document CHEMBL5236609, “Optimization of 1,2,4-Triazole-3-thiones toward Broad-Spectrum Metallo-β-lactamase Inhibitors Showing Potent Synergistic Activity on VIM- and NDM-1-Producing Clinical Isolates” (J Med Chem, 2022)
Active and inactive are the calls of the source. The calls are words filed in the database; no cut-off is given here.

Assays:
[1] = Inhibition of bacterial VIM-1 (unknown origin) expressed in Escherichia coli EXPRESS BL21(DE3) assessed as inhibition constant by measuring rate of substrate hydrolysis by UV-visible spectrophotometry; design: species or system Bacteria
How it was run: (§1)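 Reporter-substrate assay with purified MBL (1–70 nM final) in 50 mM HEPES pH 7.5 at 30 °C. […] Inhibitor 0.5–1000 μM final. Ki derived from the v0/vi vs [I] slope assuming competitive inhibition, or from a Dixon plot. Ki given when inhibition >70%, otherwise % inhibition at 100 μM. Triplicate.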

[2] = tested on: Bacteria; experiment: Inhibition of bacterial VIM-2 (unknown origin) expressed in Escherichia coli EXPRESS BL21(DE3) assessed as inhibition constant by measuring rate of substrate hydrolysis at 100 uM by UV-visible spectrophotometry relative to control; how it was run: as §1
[3] = tested on: Bacteria; experiment: Inhibition of bacterial VIM-4 (unknown origin) expressed in Escherichia coli EXPRESS BL21(DE3) assessed as inhibition constant by measuring rate of substrate hydrolysis at 100 uM by UV-visible spectrophotometry relative to control; how it was run: as §1
[4] = tested on: Bacteria; experiment: Inhibition of bacterial NDM-1 (unknown origin) expressed in Escherichia coli EXPRESS BL21(DE3) assessed as inhibition constant by measuring rate of substrate hydrolysis at 100 uM by UV-visible spectrophotometry relative to control; how it was run: as §1
[5] = tested on: Bacteria; experiment: Inhibition of bacterial IMP-1 (unknown origin) expressed in Escherichia coli EXPRESS BL21(DE3) assessed as inhibition constant by measuring rate of substrate hydrolysis at 100 uM by UV-visible spectrophotometry relative to control; how it was run: as §1
[6] = Inhibition of bacterial VIM-2 (unknown origin) expressed in Escherichia coli EXPRESS BL21(DE3) assessed as inhibition constant by measuring rate of substrate hydrolysis by UV-visible spectrophotometry; design: species or system Bacteria; how it was run: as §1
[7] = Inhibition of bacterial VIM-4 (unknown origin) expressed in Escherichia coli EXPRESS BL21(DE3) assessed as inhibition constant by measuring rate of substrate hydrolysis by UV-visible spectrophotometry; design: species or system Bacteria; how it was run: as §1
[8] = Inhibition of bacterial NDM-1 (unknown origin) expressed in Escherichia coli EXPRESS BL21(DE3) assessed as inhibition constant by measuring rate of substrate hydrolysis by UV-visible spectrophotometry; design: species or system Bacteria; how it was run: as §1
[9] = tested on: Klebsiella pneumoniae; experiment: Antimicrobial activity against blaVIM-1-producing multidrug-resistant Klebsiella pneumoniae K47-25 clinical isolate assessed as meropenem MIC at 32 ug/ml by broth microdilution method (reference value: […] ug/ml); type: functional; settings: dose 32 µg/ml
How it was run: (§2)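 Inoculum was 5×10^4 CFU/well. Each inhibitor was present at a fixed 32 μg/mL, and MICs were also taken without inhibitor.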

[10] = tested on: Klebsiella pneumoniae; experiment: Antimicrobial activity against blaVIM-4-producing multidrug-resistant Klebsiella pneumoniae VA-416/02 clinical isolate assessed as meropenem MIC at 32 ug/ml by broth microdilution method (reference value: […] ug/ml); type: functional; settings: dose 32 µg/ml; how it was run: as §2
[11] = tested on: Pseudomonas aeruginosa; experiment: Antimicrobial activity against blaVIM-2-producing multidrug-resistant Pseudomonas aeruginosa VA-182/00 clinical isolate assessed as meropenem MIC at 32 ug/ml by broth microdilution method (reference value: 128 ug/ml); type: functional; settings: dose 32 µg/ml; how it was run: as §2
[12] = Cytotoxicity against human HeLa cells assessed as LDH release incubated for 24 hrs by membrane integrity assay; type: toxicity, cell-based
How it was run: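 HeLa cells (20,000/well) exposed to compound up to 250 μM for 24 h at 37 °C, 5% CO2 in DMEM with 10% FBS, 4.5 mg/mL glucose and 2 mM L-glutamine. LDH release expressed as % of Triton X-100 maximum lysis; IC50 is the concentration giving 50% cytotoxicity.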

[13] = tested on: Escherichia coli; experiment: Antimicrobial activity against blaNDM-1-producing multidrug-resistant Escherichia coli SI-004 clinical isolate assessed as meropenem MIC at 32 ug/ml by broth microdilution method (reference value: 64 ug/ml)
[14] = Inhibition of bacterial IMP-1 (unknown origin) expressed in Escherichia coli EXPRESS BL21(DE3) assessed as inhibition constant by measuring rate of substrate hydrolysis by UV-visible spectrophotometry; design: species or system Bacteria; how it was run: as §1
[15] = tested on: Bacteria; experiment: Inhibition of bacterial VIM-1 (unknown origin) expressed in Escherichia coli EXPRESS BL21(DE3) assessed as inhibition constant by measuring rate of substrate hydrolysis at 100 uM by UV-visible spectrophotometry relative to control; how it was run: as §1
[16] = Metabolic stability in CD-1 mouse microsomes assessed as half life at 37 degC by LC-MS/MS analysis; type: ADME, Microsome
How it was run: (§3)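 Mouse liver microsomes, mixed gender, at 37 °C for 40 min; propranolol control. Reports t1/2, intrinsic clearance and % intact compound remaining at 40 min.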

[17] = tested on: Bacteria; experiment: Inhibition of bacterial VIM-2 (unknown origin) assessed as Zn(II) content in protein at >5 uM by overnight equilibrium dialysis
How it was run: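 VIM-2 or NDM-1 (3 μM final) in 50 mM HEPES pH 7.5 mixed with compound at 0–48 μM. Incubated 1 h on ice, then dialysed overnight at 4 °C against 50 mM HEPES pH 7.5. Zn(II) content measured by atomic absorption at 213.86 nm against a zinc standard curve. Each point averages three samples.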

[18] = Metabolic stability in CD-1 mouse microsomes assessed as compound remaining after 40 mins LC-MS/MS analysis; type: ADME, Microsome; settings: read-out: Activity; how it was run: as §3

Structure (SMILES)	Ki [1] [nM]	inhibition [2] [%]	inhibition [3] [%]	inhibition [4] [%]	inhibition [5] [%]	Ki [7] [nM]	Ki [8] [nM]	MIC [9] [µg/mL]	MIC [10] [µg/mL]	MIC [11] [µg/mL]	MIC [13] [µg/mL]	inhibition [15] [%]	further results
Cn1cncc1CN[C@@H](CCCn1c(-c2ccccc2)n[nH]c1=S)C(=O)O	9500	47	< 30	38	< 30	–	–	–	–	–	–	–	–
O=C(O)[C@H](CCCn1c(-c2ccccc2)n[nH]c1=S)N(Cc1ccccn1)Cc1c[nH]cn1	950	–	–	–	< 30	560	380	0.06	0.03	8	0.06	–	Ki [6]: 640 nM; CC50 at 24 h [12]: 175000 nM
O=C(O)[C@H](CCCCn1c(-c2ccccc2)n[nH]c1=S)N(Cc1c[nH]cn1)Cc1c[nH]cn1	40	–	–	–	–	470	360	0.03	0.03	16	0.06	–	Ki [6]: 970 nM; Ki [14]: 5000 nM
O=C(O)[C@H](CCCn1c(-c2ccccc2)n[nH]c1=S)NCc1cscn1	–	< 30	43	< 30	47	–	–	–	–	–	–	55	–
O=C(O)[C@H](CCCn1c(Cc2ccc3ccccc3c2)n[nH]c1=S)N(Cc1c[nH]cn1)Cc1c[nH]cn1	80	–	–	–	–	190	30	0.03	0.06	8	0.06	–	Ki [6]: 270 nM; Ki [14]: 11200 nM
O=C(O)[C@H](CCCn1c(-c2ccccc2)n[nH]c1=S)NCc1cccnc1	–	47	< 30	< 30	< 30	–	–	–	–	–	–	48	–
O=C(O)[C@H](CCCn1c(-c2ccccc2)n[nH]c1=S)NCc1ccccn1	–	44	< 30	–	34	–	2000	–	–	–	–	< 30	–
O=C(O)[C@H](CCCn1c(-c2ccccc2)n[nH]c1=S)NCc1c[nH]c2ccccc12	–	< 30	< 30	< 30	< 30	–	–	–	–	–	–	–	–
O=C(O)[C@H](CCCn1c(-c2ccccc2)n[nH]c1=S)NCc1ccccc1	–	< 30	< 30	< 30	< 30	–	–	–	–	–	–	–	–
O=C(O)[C@H](CCCn1c(-c2ccccc2)n[nH]c1=S)N(Cc1ccccc1)Cc1ccccc1	–	63	64	32	< 30	–	–	2	4	128	64	38	–
CCOC(=O)[C@H](CCc1ccccc1)N[C@@H](C)C(=O)N1CCC[C@H]1C(=O)O	–	–	–	–	–	–	–	–	–	–	–	–	half-life [16]: 1.05 h
Cc1[nH]cnc1CN(Cc1nc[nH]c1C)[C@@H](CCCn1c(-c2ccccc2)n[nH]c1=S)C(=O)O	310	–	–	–	57	350	23	0.03	0.03	16	2	–	Ki [6]: 220 nM; CC50 at 24 h [12]: 141000 nM
O=C(O)[C@@H](CCCn1c(-c2ccccc2)n[nH]c1=S)N(Cc1c[nH]cn1)Cc1c[nH]cn1	170	–	–	–	–	110	14	0.03	0.03	8	0.06	–	Ki [6]: 190 nM; Ki [14]: 7400 nM; inhibition [17]: Active
O=C(O)[C@H](CCCn1c(-c2ccccc2)n[nH]c1=S)NCc1cncs1	–	58	–	< 30	< 30	3400	–	–	–	–	–	60	–
O=C(O)[C@H](CCCn1c(-c2ccccc2)n[nH]c1=S)NCc1cccc(O)c1O	8100	57	–	37	32	4200	–	–	–	–	–	–	–
O=C(O)[C@H](CCCn1c(-c2ccccc2)n[nH]c1=S)NCc1c[nH]cn1	–	< 30	< 30	35	< 30	–	–	2	4	128	64	53	–
Cc1ccc(C(C)N[C@@H](CCCn2c(-c3ccccc3)n[nH]c2=S)C(=O)O)cc1 (stereo not given in full)	10800	36	< 30	< 30	< 30	–	–	–	–	–	–	–	–
O=C(O)[C@H](CCCn1c(-c2ccccc2)n[nH]c1=S)NCc1cc[nH]c1	5000	< 30	32	< 30	< 30	–	–	–	–	–	–	–	–
O=C(O)[C@H](Cn1c(-c2ccccc2)n[nH]c1=S)N(Cc1c[nH]cn1)Cc1c[nH]cn1	880	–	–	–	–	560	40	0.03	0.03	16	0.06	–	Ki [6]: 1500 nM; Ki [14]: 4200 nM
O=C(O)[C@H](CCCCn1c(-c2ccccc2)n[nH]c1=S)NCc1c[nH]cn1	1800	39	< 30	–	44	–	4000	–	–	–	–	–	–
CC(C)NCC(O)COc1cccc2ccccc12 (stereo not given) [PROPRANOLOL]	–	–	–	–	–	–	–	–	–	–	–	–	remaining at 40 min [18]: 31%
Cc1[nH]cnc1CN[C@@H](CCCn1c(-c2ccccc2)n[nH]c1=S)C(=O)O	–	< 30	< 30	< 30	< 30	–	–	–	–	–	–	51	–
